Test results reported in ChEMBL document CHEMBL1938274, “Discovery of potent and specific CXCR3 antagonists” (Bioorg Med Chem Lett, 2012).
pIC50: −log10 of the molar value.

Assays:
PBL [1] = experiment: Toxicity in human PBL assessed as chromosomal aberrations at 7.81 to 1000 ug/mL; format: cell-based
Procedure, shortened: (§1)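 Cultured human peripheral blood lymphocytes exposed at 7.81–1000 μg/mL, with and without S9 metabolic activation; chromosomal aberrations scored.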

[2] = target: T1, C-X-C chemokine receptor type 3 (Homo sapiens, UniProt P49682); experiment: Displacement of [125I]-IP-10 from CXCR3 in presence of 100% human serum
T1 sequence (P49682 whole entry): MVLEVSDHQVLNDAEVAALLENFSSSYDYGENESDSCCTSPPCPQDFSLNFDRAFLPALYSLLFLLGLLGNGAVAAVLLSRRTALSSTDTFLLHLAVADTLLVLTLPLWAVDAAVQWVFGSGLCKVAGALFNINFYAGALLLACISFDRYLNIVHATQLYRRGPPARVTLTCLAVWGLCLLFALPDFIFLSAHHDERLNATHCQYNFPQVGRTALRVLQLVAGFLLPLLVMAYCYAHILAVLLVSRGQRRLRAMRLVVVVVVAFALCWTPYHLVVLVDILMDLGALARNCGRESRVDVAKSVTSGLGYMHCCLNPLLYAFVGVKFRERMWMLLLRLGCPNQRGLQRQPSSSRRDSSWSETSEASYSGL

[3] = target: T1, C-X-C chemokine receptor type 3; experiment: Displacement of [125I]-IP-10 from CXCR3
PBL [4] = experiment: Toxicity in human PBL assessed as chromosomal aberrations at 7.81 to 1000 ug/mL in the presence of S9; format: cell-based; procedure, shortened: as §1
[5] = Permeability of the compound at pH 5 to 7.4 by PAMPA; format: ADME; conditions: read-out: permeability
Procedure, shortened: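 PAMPA permeability measured across pH 5 to 7.4.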

[6] = Half life in cynomolgus monkey at 0.5 mg/kg, iv; format: ADME, organism-based, Macaca fascicularis; parameters: dose 0.5 mg/kg, route intravenous; conditions: in vivo
Procedure, shortened: (§2)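 Single intravenous dose in 10% N,N-dimethylacetamide, 10% ethanol, 30% propylene glycol, 50% water: 1 mg/kg mouse; 0.5 mg/kg rat, beagle dog, cynomolgus monkey. Plasma clearance also given as percent of hepatic blood flow.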

[7] = Apparent oral bioavailability in rat at 2 mg/kg; format: ADME, organism-based; conditions: in vivo, read-out: Fapp
[8] = Volume of distribution at steady state in rat at 0.5 mg/kg, iv; format: ADME, organism-based; parameters: dose 0.5 mg/kg, route intravenous; conditions: in vivo, read-out: Vdss; procedure, shortened: as §2
Cytochrome P450 2D6 = Cytochrome P450 2D6 (Homo sapiens, UniProt P10635); experiment: Inhibition of CYP2D6; format: ADME
Sequence of Cytochrome P450 2D6 (P10635 whole entry): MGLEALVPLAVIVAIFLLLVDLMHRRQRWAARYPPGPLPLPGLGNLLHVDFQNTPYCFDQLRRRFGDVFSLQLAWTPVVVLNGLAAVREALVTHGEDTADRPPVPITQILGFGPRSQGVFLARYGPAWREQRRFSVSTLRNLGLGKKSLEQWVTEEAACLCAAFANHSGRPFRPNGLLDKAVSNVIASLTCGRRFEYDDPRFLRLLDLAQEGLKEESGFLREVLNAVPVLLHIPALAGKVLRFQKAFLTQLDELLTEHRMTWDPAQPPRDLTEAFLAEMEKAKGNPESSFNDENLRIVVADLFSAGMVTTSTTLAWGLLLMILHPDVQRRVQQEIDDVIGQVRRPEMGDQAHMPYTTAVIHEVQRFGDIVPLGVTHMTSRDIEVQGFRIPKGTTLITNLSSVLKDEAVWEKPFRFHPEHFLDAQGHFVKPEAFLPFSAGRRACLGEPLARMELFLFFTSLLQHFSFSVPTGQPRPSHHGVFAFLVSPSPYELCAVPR

[9] = Mean residence time in cynomolgus monkey at 0.5 mg/kg, iv; format: ADME, organism-based, Macaca fascicularis; parameters: dose 0.5 mg/kg, route intravenous; conditions: in vivo; procedure, shortened: as §2
[10] = target: T2, C-X-C chemokine receptor type 3 (Mus musculus, UniProt O88410); experiment: Receptor occupancy of CXCR3 in mouse whole blood assessed as inhibition of ITAC binding by fluorescence quenching based FACS analysis
T2 sequence (O88410 whole entry): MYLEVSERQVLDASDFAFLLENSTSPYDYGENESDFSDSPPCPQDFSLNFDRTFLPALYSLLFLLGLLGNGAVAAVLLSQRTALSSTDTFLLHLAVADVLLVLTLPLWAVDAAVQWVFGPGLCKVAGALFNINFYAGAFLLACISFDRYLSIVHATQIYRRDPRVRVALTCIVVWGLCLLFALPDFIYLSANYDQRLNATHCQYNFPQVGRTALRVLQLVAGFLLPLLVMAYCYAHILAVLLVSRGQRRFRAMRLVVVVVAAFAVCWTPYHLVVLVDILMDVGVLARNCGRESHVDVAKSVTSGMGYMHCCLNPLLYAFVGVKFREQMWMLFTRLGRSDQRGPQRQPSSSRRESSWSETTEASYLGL

Blood [11] = experiment: Drug level in C57BL/6 mouse blood at 1 mg/kg, sc after 1 hr; format: ADME, organism-based; parameters: dose 1 mg/kg, route subcutaneous; conditions: in vivo
Procedure, shortened: (§3)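 C57BL/6 mice given bleomycin intra-tracheally and dosed subcutaneously by osmotic mini-pump for 6 days; plasma collected to measure drug level, reported 1 h post dose.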

[12] = Fraction unbound in mouse plasma; format: ADME, cell-free
[13] = Fraction unbound in rat plasma; format: ADME, cell-free
[14] = Mean residence time in Beagle dog at 0.5 mg/kg, iv; format: ADME, organism-based, Canis lupus familiaris; parameters: dose 0.5 mg/kg, route intravenous; conditions: in vivo; procedure, shortened: as §2
Cynomolgus monkey = experiment: Hepatic blood flow in cynomolgus monkey at 0.5 mg/kg, iv; format: ADME, organism-based, Macaca fascicularis, Liver; parameters: dose 0.5 mg/kg, route intravenous; conditions: in vivo; procedure, shortened: as §2
Rattus norvegicus [15] = experiment: Hepatic blood flow in rat at 0.5 mg/kg, iv; format: ADME, organism-based, Liver; parameters: dose 0.5 mg/kg, route intravenous; conditions: in vivo; procedure, shortened: as §2
Canis familiaris = experiment: Hepatic blood flow in Beagle dog at 0.5 mg/kg, iv; format: ADME, organism-based, Canis lupus familiaris, Liver; parameters: dose 0.5 mg/kg, route intravenous; conditions: in vivo; procedure, shortened: as §2
Mus musculus [16] = experiment: Inhibition of bleomycin-induced leukocyte migration into lungs in C57BL/6 mouse lung injury model by measuring cell count in bronchoalveolar lavage fluid at 1 mg/kg, sc administered for 6 days; format: functional; conditions: route subcutaneous
Procedure, shortened: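 C57BL/6 mice given one intra-tracheal instillation of bleomycin, 1 mg/kg; compound delivered subcutaneously by osmotic mini-pump from challenge day for 6 days; cells counted in bronchoalveolar lavage on day six.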

[17] = Apparent oral bioavailability in cynomolgus monkey at 2 mg/kg; format: ADME, organism-based, Macaca fascicularis; conditions: in vivo, read-out: Fapp
[18] = Clearance in cynomolgus monkey at 0.5 mg/kg, iv; format: ADME, organism-based, Macaca fascicularis; parameters: dose 0.5 mg/kg, route intravenous; conditions: in vivo; procedure, shortened: as §2
Mus musculus [19] = experiment: Hepatic blood flow in mouse at 1 mg/kg, iv; format: ADME, organism-based, Liver; parameters: dose 1 mg/kg, route intravenous; conditions: in vivo; procedure, shortened: as §2
Blood [20] = experiment: Drug level in C57BL/6 mouse blood at 10 mg/kg, sc after 1 hr; format: ADME, organism-based; parameters: dose 10 mg/kg, route subcutaneous; conditions: in vivo; procedure, shortened: as §3
Cytochrome P450 3A4 = Cytochrome P450 3A4 (Homo sapiens, UniProt P08684); experiment: Inhibition of CYP3A4; format: ADME
Sequence of Cytochrome P450 3A4 (P08684 whole entry): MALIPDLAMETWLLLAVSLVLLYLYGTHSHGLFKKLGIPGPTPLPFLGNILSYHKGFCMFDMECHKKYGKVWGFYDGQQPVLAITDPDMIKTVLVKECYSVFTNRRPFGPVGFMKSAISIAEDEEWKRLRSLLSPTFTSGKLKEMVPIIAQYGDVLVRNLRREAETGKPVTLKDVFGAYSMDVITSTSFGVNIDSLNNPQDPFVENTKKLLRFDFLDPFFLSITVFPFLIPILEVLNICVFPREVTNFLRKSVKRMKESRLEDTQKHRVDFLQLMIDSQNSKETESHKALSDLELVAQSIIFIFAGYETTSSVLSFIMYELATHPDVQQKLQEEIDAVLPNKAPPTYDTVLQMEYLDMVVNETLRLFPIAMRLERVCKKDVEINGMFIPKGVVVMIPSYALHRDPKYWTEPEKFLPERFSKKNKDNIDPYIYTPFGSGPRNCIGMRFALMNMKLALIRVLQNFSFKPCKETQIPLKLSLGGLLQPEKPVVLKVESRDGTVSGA

[21] = Fraction unbound in cynomolgus monkey plasma; format: ADME, cell-free, Macaca fascicularis
[22] = Fraction unbound in Beagle dog plasma; format: ADME, cell-free, Canis lupus familiaris
[23] = Apparent oral bioavailability in Beagle dog at 2 mg/kg; format: ADME, organism-based, Canis lupus familiaris; conditions: in vivo, read-out: Fapp
[24] = Mean residence time in mouse at 1 mg/kg, iv; format: ADME, organism-based; parameters: dose 1 mg/kg, route intravenous; conditions: in vivo; procedure, shortened: as §2
[25] = Volume of distribution at steady state in cynomolgus monkey at 0.5 mg/kg, iv; format: ADME, organism-based, Macaca fascicularis; parameters: dose 0.5 mg/kg, route intravenous; conditions: in vivo, read-out: Vdss; procedure, shortened: as §2
[26] = Half life in Beagle dog at 0.5 mg/kg, iv; format: ADME, organism-based, Canis lupus familiaris; parameters: dose 0.5 mg/kg, route intravenous; conditions: in vivo; procedure, shortened: as §2
[27] = Mean residence time in rat at 0.5 mg/kg, iv; format: ADME, organism-based; parameters: dose 0.5 mg/kg, route intravenous; conditions: in vivo; procedure, shortened: as §2
[28] = Half life in mouse at 1 mg/kg, iv; format: ADME, organism-based; parameters: dose 1 mg/kg, route intravenous; conditions: in vivo; procedure, shortened: as §2
[29] = Apparent oral bioavailability in mouse at 5 mg/kg; format: ADME, organism-based; conditions: in vivo, read-out: Fapp
[30] = Clearance in mouse at 1 mg/kg, iv; format: ADME, organism-based; parameters: dose 1 mg/kg, route intravenous; conditions: in vivo; procedure, shortened: as §2
Rattus norvegicus [31] = experiment: Clearance in rat at 0.5 mg/kg, iv; format: ADME, organism-based; parameters: dose 0.5 mg/kg, route intravenous; conditions: in vivo; procedure, shortened: as §2
[32] = Clearance in Beagle dog at 0.5 mg/kg, iv; format: ADME, organism-based, Canis lupus familiaris; parameters: dose 0.5 mg/kg, route intravenous; conditions: in vivo; procedure, shortened: as §2
[33] = Half life in rat at 0.5 mg/kg, iv; format: ADME, organism-based; parameters: dose 0.5 mg/kg, route intravenous; conditions: in vivo; procedure, shortened: as §2
[34] = Volume of distribution at steady state in Beagle dog at 0.5 mg/kg, iv; format: ADME, organism-based, Canis lupus familiaris; parameters: dose 0.5 mg/kg, route intravenous; conditions: in vivo, read-out: Vdss; procedure, shortened: as §2
Blood [35] = experiment: Drug level in C57BL/6 mouse blood at 3 mg/kg, sc after 1 hr; format: ADME, organism-based; parameters: dose 3 mg/kg, route subcutaneous; conditions: in vivo; procedure, shortened: as §3
[36] = Volume of distribution at steady state in mouse at 1 mg/kg, iv; format: ADME, organism-based; parameters: dose 1 mg/kg, route intravenous; conditions: in vivo, read-out: Vdss; procedure, shortened: as §2
[37] = target: T1, C-X-C chemokine receptor type 3; experiment: Receptor occupancy of CXCR3 in human whole blood assessed as inhibition of ITAC binding by fluorescence quenching based FACS analysis

With `C[C@H](c1nc2ccccn2c(=O)c1-c1ccc(C#N)cc1)N(CC1CCS(=O)(=O)CC1)C(=O)Cc1ccc(OC(F)(F)F)cc1` the Activity (PBL [1]) was “Toxic”, the pIC50 [2] was 7.66 and the pIC50 [3] was 8.22. For the same compound, the Activity (PBL [4]) was “Toxic”.

With `CCS(=O)(=O)CCN(C(=O)Cc1ccc(C(F)(F)F)c(F)c1)[C@H](C)c1nc2ncccc2c(=O)n1-c1ccc(F)cc1` the Activity (PBL [1]) was “Non-toxic”, the Papp [5] was 0.8 ×10⁻⁶ cm/s and the pIC50 [2] was 7.24. The pIC50 [3] was 7.33 and the Activity (PBL [4]) was “Non-toxic”.

For `CCS(=O)(=O)CCN(C(=O)Cc1ccc(F)c(C(F)(F)F)c1)[C@H](C)c1nc2ncccc2c(=O)n1-c1ccc(Cl)cc1`, the Activity (PBL [1]) was “Non-toxic”, the pIC50 [2] was 7.66 and the pIC50 [3] was 8.22. The Activity (PBL [4]) was “Non-toxic”.

In the case of `CCS(=O)(=O)CCN(C(=O)Cc1ccc(C(F)(F)F)c(F)c1)[C@H](C)c1nc2ncccc2c(=O)n1-c1ccc(Cl)cc1`, the Activity (PBL [1]) was “Non-toxic”, the pIC50 [2] was 7.68 and the pIC50 [3] was 8.15. The Activity (PBL [4]) was “Non-toxic”.

For `C[C@H](c1nc2ncccc2c(=O)n1-c1ccc(Cl)cc1)N(CC1CCS(=O)(=O)CC1)C(=O)Cc1ccc(F)c(C(F)(F)F)c1`, the half-life [6] was 9 h, the bioavailability [7] was 69% and the Vd [8] was 1.9 L/kg. The pIC50 (Cytochrome P450 2D6) was < 5.00, the MRT [9] was 8.7 h and the Activity (PBL [1]) was “Non-toxic”. The pIC50 [10] was 6.70, the Drug uptake (Blood [11]) was 1.3 µM and the fraction unbound [12] was 0.007. For the same compound, the fraction unbound [13] was 0.061, the MRT [14] was 1.1 h and the QH (Cynomolgus monkey) was 3%. The pIC50 [2] was 7.92, the QH (Rattus norvegicus [15]) was 3% and the QH (Canis familiaris) was 82%. The EC (Mus musculus [16]) was 1 mg/kg, the bioavailability [17] was 44% and the clearance [18] was 2 mL/min/kg. The QH (Mus musculus [19]) was 3%, the Drug uptake (Blood [20]) was 5.6 mg/kg and the pIC50 (Cytochrome P450 3A4) was < 5.00. For the same compound, the fraction unbound [21] was 0.037, the fraction unbound [22] was 0.015 and the bioavailability [23] was > 100%. The pIC50 [3] was 8.22, the Activity (PBL [4]) was “Non-toxic” and the MRT [24] was 3.9 h. For the same compound, the Vd [25] was 1.2 L/kg, the half-life [26] was 1 h and the MRT [27] was 3.5 h. The half-life [28] was 4 h, the bioavailability [29] was 45% and the clearance [30] was 2.17 mL/min/kg. The CL (Rattus norvegicus [31]) was 8.17 mL/min/kg, the clearance [32] was 25 mL/min/kg and the half-life [33] was 4 h. The Vd [34] was 1.4 L/kg, the Drug uptake (Blood [35]) was 3.4 mg/kg and the Vd [36] was 0.48 L/kg. For the same compound, the pIC50 [37] was 8.01.

With `C[C@H](c1nc2ncccc2c(=O)n1-c1ccc(Cl)cc1)N(CC1CCS(=O)(=O)CC1)C(=O)Cc1ccc(C(F)(F)F)c(F)c1` the pIC50 (Cytochrome P450 2D6) was < 5.00, the Activity (PBL [1]) was “Non-toxic” and the pIC50 [2] was 7.89. The pIC50 (Cytochrome P450 3A4) was < 5.00 and the Activity (PBL [4]) was “Non-toxic”.
